Reference: publication PMC3124385 (Clinical pharmacology and therapeutics, 2011)
Like-named read-outs stand apart in the source and are kept apart here. Starred links: 1 amine or outer side, 2 acyl side, 3 side chain; linkers in the order of their positions; H or OH if unused. Positions of bridges follow the written chain, without caps; N, C: chain ends. Non-standard residues stand in square brackets, D forms with d. Residues, ends and D or L forms follow the SMILES beside them. *: point of attachment. pTerphenylCO(4''-OnC5H11) = CCCCCOc1ccc(-c2ccc(-c3ccc(C(=O)*)cc3)cc2)cc1; Orn(4R-OH,5R-OH) = O=C([C@H](C[C@@H](O)[C@@H](O)N[*:3])N[*:1])[*:2]; hTyr(3S-OH,4S-OH) = N[C@H](C(=O)O)[C@H](O)[C@@H](O)c1ccc(O)cc1; Pro(3S-OH,4S-Me) = C[C@H]1CN[C@H](C(=O)O)[C@H]1O; Hyp = O=C(O)[C@@H]1C[C@@H](O)CN1

What was measured:
[1] = ref [10], cited from earlier work
[2] = assay type: in vivo, human; conditions: for C24 LD, trough (24 h) concentration after the loading dose / Cmax LD, maximum concentration after loading dose: after 3 mg/kg IV loading dose, day 1, plasma LC-MS/MS
Procedure, shortened: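 IV infusion over 60 min (≤1.1 mg/min): 3 mg/kg loading dose day 1, then 1.5 mg/kg daily up to day 5. Infants got a 20% alcohol-based form and neonates an alcohol-free water-for-injection form. Venous plasma drawn day 1 (predose, end-infusion, 20–24 h) and days 3–5 (predose to 18–24 h), kept at −80°C, assayed by LC-MS/MS (0.05–20.0 μg/ml). Noncompartmental analysis of doses 3–5; AUC by linear trapezoidal rule; CL = dose/AUC.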

[3] = ref [12], cited from earlier work
[4] = tested on: cytochrome P450 enzymatic system; conditions: ref [10]; cited from earlier work
[5] = Safety: adverse events and clinical laboratory tests in infants and neonates; assay type: in vivo, human

CCCCCOc1ccc(-c2ccc(-c3ccc(C(=O)N[C@H]4C[C@@H](O)[C@@H](O)NC(=O)[C@@H]5[C@@H](O)[C@@H](C)CN5C(=O)[C@H]([C@@H](C)O)NC(=O)[C@H]([C@H](O)[C@@H](O)c5ccc(O)cc5)NC(=O)[C@@H]5C[C@@H](O)CN5C(=O)[C@H]([C@@H](C)O)NC4=O)cc3)cc2)cc1 [anidulafungin, Anidulafungin] ({pTerphenylCO(4''-OnC5H11)}-[Orn(4R-OH,5R-OH)]T[Hyp][hTyr(3S-OH,4S-OH)]T[Pro(3S-OH,4S-Me)]; lactam 1-C)
hepatic metabolism [1, 11]: lacks significant hepatic metabolism | degradation in the blood [1]: undergoes chemical degradation in the blood | renal clearance [1]: not renally cleared | drug accumulation after multiple anidulafungin doses ([2]; comparing trough concentrations after the loading dose and those obtained after multiple doses): not apparent | Cmax ([2]; human, plasma, iv, 1.5 mg/kg): 4200 ng/mL | Cmax ([2]; human, plasma, iv, 3 mg/kg): 5000 ng/mL | level at 24 h ([2]; human, plasma, iv, 3 mg/kg): 2100 ng/mL | trend in weight-adjusted clearance (CLss) with changes in postmenstrual age ([2]; scatter plot, Figure 3, neonates and infants): No trend was observed | C24 LD, trough (24 h) concentration after the loading dose ([2]; subject 4, neonate): 2.1 µg/mL | Cmax LD, maximum concentration after loading dose ([2]; subject 4, neonate): 4000 ng/mL | C24 LD, trough (24 h) concentration after the loading dose ([2]; subject 6, neonate): 3.2 µg/mL | Cmax LD, maximum concentration after loading dose ([2]; subject 6, neonate): 5900 ng/mL | C24 LD, trough (24 h) concentration after the loading dose ([2]; subject 8, neonate): 1.9 µg/mL | Cmax LD, maximum concentration after loading dose ([2]; subject 8, neonate): 4900 ng/mL | C24 LD, trough (24 h) concentration after the loading dose ([2]; subject 9, infant): 2.3 µg/mL | Cmax LD, maximum concentration after loading dose ([2]; subject 9, infant): 7100 ng/mL | C24 LD, trough (24 h) concentration after the loading dose ([2]; subject 10, infant): 2.4 µg/mL | Cmax LD, maximum concentration after loading dose ([2]; subject 10, infant): 5000 ng/mL | C24 LD, trough (24 h) concentration after the loading dose ([2]; subject 11, infant): 1.9 µg/mL | Cmax LD, maximum concentration after loading dose ([2]; subject 11, infant): 6800 ng/mL | AUCss of older children and adults ([3]; older children (1.5 mg/kg/day) and adults (100 mg/day)): 100000 ng·h/mL | half life in other pediatric patients ([3]; other pediatric patients): 20 to 24 h | metabolism by the cytochrome P450 enzymatic system [4]: not metabolized by the cytochrome P450 enzymatic system | subjects who experienced at least one adverse event ([5]; eight out of 15 subjects, neonates and infants): 53% | maximum bilirubin level during study drug administration ([5]; other infant with worsening hyperbilirubinemia, baseline 9.1 mg/dL): 10.4 mg/dL
